Experiments:
Staphylococcus aureus [1] = test: Antibiofilm activity against Staphylococcus aureus ATCC 25923 after 24 hrs by crystal violet staining based assay; format: functional, organism-based; conditions: ATCC 25923, 24 h
Procedure, shortened: (§1)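 Overnight TSB + 2% w/v glucose cultures (37 °C, 24 h) diluted to 0.5 McFarland, inoculated into 96-well plates of TSB/2% glucose with compound (100 µg/mL screen, or 100–0.001 µM for IC50). Static 37 °C, 24 h; wells PBS-washed, 0.1% crystal violet 30 min, solubilized in 33% acetic acid, OD 540 nm. % inhibition vs growth control; duplicates, ≥3 independent experiments.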

Sortase A = target: T1, Sortase A (Staphylococcus aureus, UniProt Q9S446); test: Inhibition of Staphylococcus aureus SrtA using dabcyl-QALPETGEE-edans as substrate preincubated for 1 hr followed by substrate addition and measured at 1 min interval for 1 hr by fluorescence assay
T1 sequence (Q9S446 whole entry): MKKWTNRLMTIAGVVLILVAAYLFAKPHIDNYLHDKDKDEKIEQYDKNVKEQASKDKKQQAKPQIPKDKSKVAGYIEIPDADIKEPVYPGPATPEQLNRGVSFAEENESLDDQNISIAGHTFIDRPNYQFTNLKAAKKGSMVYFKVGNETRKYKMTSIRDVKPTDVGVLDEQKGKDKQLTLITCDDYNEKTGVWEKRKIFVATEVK
Procedure, shortened: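 Recombinant S. aureus SrtA (10 µM) preincubated 1 h at 37 °C in 50 mM Tris-HCl, 5 mM CaCl2, 150 mM NaCl, pH 7.5 with increasing inhibitor levels; FRET peptide added to 50 µM final. Cleavage fluorescence read at ex 350/em 495 nm; progress curves used for IC50. Stocks 10 mM in DMSO; berberine chloride positive control, enzyme-free substrate negative control.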

Pseudomonas aeruginosa = test: Antibiofilm activity against Pseudomonas aeruginosa ATCC 15442 after 24 hrs by crystal violet staining based assay; format: functional, organism-based; conditions: ATCC 15442, 24 h; procedure, shortened: as §1
Staphylococcus aureus [2] = test: Inhibition of Staphylococcus aureus AtlA assessed as reduction in biofilm formation at 1 uM measured after 24 hrs
Procedure, shortened: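 S. aureus overnight culture (TSB + 2% glucose, 37 °C, 200 rpm) inoculated 1:100 into TSB/2% glucose containing 1 µM compound (from DMSO stock) in 24-well plates. Static incubation at 37 °C for 24 h. Biofilm inhibition is expressed relative to untreated cultures. Untreated and 0.1% DMSO controls. Triplicate cultivations.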

Staphylococcus aureus [3] = test: Inhibition of Staphylococcus aureus AtlA assessed as reduction in enzyme activity at 1 uM measured after 24 hrs y methylene blue staining based zymography relative to control
Procedure, shortened: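 Spent medium from 24 h static S. aureus cultures (1 µM compound; untreated and 0.1% DMSO controls) was centrifuged, and the supernatant was lyophilized and resuspended in Tris-HCl pH 7.4. Proteins were run on 12% SDS-PAGE containing 1 mg/mL Micrococcus lysodeikticus cells. The gel was renatured (Triton X-100 buffer, 37 °C, 16–48 h) and stained with 0.1% methylene blue. Clear bands were quantified by densitometry as lysozyme µg equivalents, in triplicate.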

SMILES | IC50 (Staphylococcus aureus [1]) [µM] | IC50 (Sortase A) [µM] | IC50 (Pseudomonas aeruginosa) [µM] | inhibition (Staphylococcus aureus [2]) [%] | fold change (FC) (Staphylococcus aureus [3])
O=C(c1cc(Cl)cc(Cl)c1O)c1[nH]c(Cl)c(Br)c1Cl | 0.0247 | 160 | 18.6 |  | 
O=C(c1cc(Cl)cc(Cl)c1O)c1[nH]c(Cl)c(Cl)c1Br | 0.1 | 130 | 170 |  | 
O=C(c1cc(Cl)c(Cl)[nH]1)c1cc(Cl)cc(Cl)c1O | 0.92 | 300 | 236 |  | 
O=C(c1cc(Cl)cc(Cl)c1O)c1[nH]c(Br)c(Br)c1Br | 20.3 | 130 | 106 |  | 
O=C(c1cc(Br)ccc1O)c1[nH]c(Br)c(Cl)c1Br | 0.0087 | 250 | 78.9 | < 80 | 2
O=C(c1cc(Br)cc(Br)c1O)c1[nH]c(Br)c(Br)c1Br | 0.0034 | 140 | 74.8 | < 80 | 2
